Results of several laboratories.
Each line is one published result; the experiments were not run side by side.
Target: Dual specificity mitogen-activated protein kinase kinase 3 (MAP2K3, Homo sapiens, UniProt P46734)
Sequence (P46734 1-347, as in one of the studies): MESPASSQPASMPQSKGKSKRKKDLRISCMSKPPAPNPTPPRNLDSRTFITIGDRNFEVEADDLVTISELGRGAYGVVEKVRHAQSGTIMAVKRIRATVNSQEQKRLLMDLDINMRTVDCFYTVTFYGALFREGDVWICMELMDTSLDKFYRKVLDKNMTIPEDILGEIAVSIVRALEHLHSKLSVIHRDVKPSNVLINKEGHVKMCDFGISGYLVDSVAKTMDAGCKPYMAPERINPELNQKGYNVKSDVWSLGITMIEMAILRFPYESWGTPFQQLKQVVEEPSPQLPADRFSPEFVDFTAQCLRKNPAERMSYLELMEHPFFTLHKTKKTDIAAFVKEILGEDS

| SMILES | assay | conditions | remaining binding [%] |
| --- | --- | --- | --- |
| Nc1cnc(N2CCc3cc(S(=O)(=O)Nc4c(F)cc(Cl)cc4F)cc(N4CCCC4=O)c32)nc1 | cell-free assay, competition with immobilised ligand | 1 µM | 100 |
| Cc1cnc(Nc2ccc(C(=O)N3CCC(N4CCCC4)CC3)cc2)nc1-c1cc2ccccc2s1 | binding, competition with immobilised ligand | 1 µM | 42 |
| C[C@H](NC(=O)c1cnc2n1[C@](C)(Cc1ccc(C#N)cc1)C(=O)N2c1cc(Cl)c(F)c(Cl)c1)C(=O)NC1(c2ccccn2)CC1 | cell-free assay, competition with immobilised ligand | 1 µM | 80 |
| CNC(=O)[C@@H]1CC[C@@H](n2c(-c3ccc4cnccc4c3)nc3ccc(C(=O)NCc4cccc(C(N)=O)c4)cc32)C1 | binding, competition with immobilised ligand | 1 µM | 98 |
| CCN1CCN(Cc2ccc(C(=O)Nc3ccc(C)c(Oc4ccc5c(c4)CC(=O)N5)c3)cc2C(F)(F)F)CC1 | binding, competition with immobilised ligand | 1 µM | 100 |
| O=C(c1ccc(Nc2nccc(-c3cc4ccccc4s3)n2)cc1)N1CCC(N2CCCC2)CC1 | binding, competition with immobilised ligand | 1 µM | 42 |
| CN(CCCC(F)(F)F)c1nccc(-c2cnn3ncccc23)n1 | binding | 1 µM | 99 |
| c1cncc(-c2cccc(Nc3nccc(NC4CCCCC4)n3)c2)c1 | binding, competition with immobilised ligand | 10 µM | 32 |
| COc1ncc2cc3ccccc3nc2c1C#N | cell-free assay, competition with immobilised ligand | 5 µM | 74 |
| FC(F)(F)c1ccc2c(c1)nc(-c1cccnc1)n2C1CC1 | cell-free assay, competition with immobilised ligand | 1 µM | 100 |
| N[C@@H]1CCN(c2nccc(-c3cnn4ncccc34)n2)C1 | binding | 1 µM | 59 |
| O=C(NCC1CCOCC1)c1n[nH]cc1NC(=O)c1c(F)cccc1F | binding, competition with immobilised ligand | 1 µM | 64 |
| c1cnn2ncc(-c3ccnc(N4CCC45COC5)n3)c2c1 | binding | 1 µM | 31 |
| CC1=C(C#N)[C@@H](c2ccc3[nH]nc(C)c3c2)C(C#N)=C(c2ccc(Cl)cc2)N1 | cell-free assay, competition with immobilised ligand | 1 µM | 53.5 |
| Cc1cnn2ncc(-c3ccnc(N(C)C)n3)c2c1 | binding | 1 µM | 83 |
| COc1cnc(Nc2cccc(S(N)(=O)=O)c2)nc1N1CCN(c2ccccc2)CC1 | binding, competition with immobilised ligand | 1 µM | 79 |
| Cn1nc(C(F)(F)F)cc1-c1cnc(N2CCc3cc(S(=O)(=O)Nc4c(F)cc(Cl)cc4F)cc(N4CCCC4=O)c32)nc1 | cell-free assay, competition with immobilised ligand | 1 µM | 82 |
| CN(C)c1ncc(F)c(-c2cnn3ncccc23)n1 | binding | 1 µM | 78 |
| CO[C@@H](C)c1c(Nc2ccc([C@@H](N(C)C(=O)C3CCS(=O)(=O)CC3)C(F)(F)F)cc2)cnc2cc(Cl)nn12 | cell-free assay, competition with immobilised ligand | 1 µM | 90 |
| C[C@H]1CCN(c2nccc(-c3cnn4ncccc34)n2)C1 | binding | 1 µM | 69 |
| c1ccc(N2CCN(Cc3nc4ccccc4[nH]3)CC2)nc1 | binding, competition with immobilised ligand | 1 µM | 96 |
| O=C(NCCCN1CCOCC1)c1ccc(Nc2ncc(Cl)c(-c3ccc(Cl)s3)n2)cc1 | binding, competition with immobilised ligand | 1 µM | 51 |
